Results published in ChEMBL document CHEMBL2029338, “Synthesis, biological evaluation, and molecular docking studies of benzyl, alkyl and glycosyl [2-(arylamino)-4,4-dimethyl-6-oxo-cyclohex-1-ene]carbodithioates, as potential immunomodulatory and immunosuppressive agents” (Bioorg Med Chem, 2012).
In brackets after ≈: the same amount, converted by molar mass.

Legend:
[1] = test system: THP-1; test: Antiinflammatory activity in PMA-stimulated human THP1 cells assessed as inhibition of LPS-induced IL-1beta production at 25 ug/mL after 18 hrs; assay type: functional; conditions: THP-1, 18 h
Summary of the method: (§1)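 THP-1 cells plated at 2.5 × 10⁵ cells/mL and differentiated to macrophage-like cells with PMA (20 ng/mL final) for 24 h at 37 °C, 5% CO₂. Then stimulated with LPS (50 ng/mL final) and treated with test compounds. TNF-α was measured in supernatant at 4 h and IL-1β at 18 h by DuoSet ELISA.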

[2] = test system: PBMC; test: Immunosuppressive activity against human PBMC assessed as inhibition of PHA/PMA-induced IL2 production after 18 hrs by ELISA
[3] = (§2) Antiinflammatory activity in human whole blood phagocytes assessed as inhibition of respiratory burst measuring ROS after 30 mins by luminol-enhanced chemiluminescence assay; assay type: functional, cell-based; conditions: 0.5 h
Summary of the method: (§3)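 Luminol-enhanced chemiluminescence of whole blood phagocytes. Compounds at 1.0, 10 and 100 µg/mL in HBSS⁺⁺ (with Ca²⁺/Mg²⁺) were incubated with whole blood diluted 1:50 for 30 min at 37 °C. Luminol and serum-opsonized zymosan (S. cerevisiae) were then added. ROS kinetics were monitored by luminometer for 50 min in repeated scan mode, with positive, negative and blank controls.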

[4] = test system: J774.2; test: Antiinflammatory activity in lipopolysaccharide-induced mouse J774.2 cells assessed as inhibition of nitric oxide production at 25 ug/mL after 24 hrs by Griess method; assay type: functional; conditions: J774.2, 24 h
Summary of the method: (§4)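 J774.2 mouse macrophages grown in DMEM with 10% FBS, seeded at 10⁶ cells/mL. NOS-2 induced with E. coli LPS; compounds at 25 µg/mL added right after LPS, 37 °C, 5% CO₂. Supernatant taken at 24 h and nitrite read by Griess reagent (sulfanilamide, then naphthylethylenediamine in 2.5% phosphoric acid), 10 min at 23 °C, A550. Quantified against a sodium nitrite standard curve; mean ± SD of duplicate readings.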

[5] = test system: PBMC; test: Immunosuppressive activity in human PBMC assessed as inhibition of PHA-induced cell proliferation after 72 hrs by [methyl-3H]thymidine incorporation assay; assay type: functional, cell-based
Summary of the method: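 Human PBMCs from healthy donor venous blood, isolated by density separation and cultured in RPMI-1640 with 10% FBS. Stimulated with PHA in the presence of increasing compound concentrations for 72 h at 37 °C, 5% CO₂. [methyl-³H]thymidine 0.5 µCi/well added for a further 18 h, then harvested and counted by liquid scintillation. Expressed as % of stimulated control, mean ± SD of triplicates; IC50 derived.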

[6] = test system: THP-1; test: Antiinflammatory activity in PMA-stimulated human THP1 cells assessed as inhibition of LPS-induced TNFalpha production at 25 ug/mL after 4 hrs; assay type: functional; conditions: THP-1, 4 h; summary of the method: as §1
[7] = test system: J774.2; test: Antiinflammatory activity in lipopolysaccharide-induced mouse J774.2 cells assessed as inhibition of nitric oxide production after 24 hrs by Griess method; assay type: functional, cell-based; conditions: J774.2, 24 h; summary of the method: as §4
[8] = test system: 3T3-L1; test: Cytotoxicity against mouse 3T3L1 cells after 48 hrs by MTT assay; assay type: cell-based; conditions: 3T3-L1, 48 h
Summary of the method: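 3T3-L1 mouse embryo fibroblasts in DMEM with 10% FBS. Plated at 6 × 10⁴ cells/mL for 24 h at 37 °C, 5% CO₂, then exposed to compounds (up to 20 µg/mL) in triplicate for 48 h. Viability by MTT 0.5 mg/mL for 4 h, DMSO solubilization, absorbance at 540 nm; mean ± SD of triplicates.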

[9] = test system: CC-1; test: Cytotoxicity against Wistar rat CC1 cells after 48 hrs by MTT assay; assay type: cell-based; conditions: CC-1, 48 h
Summary of the method: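 Plated at 6 × 10⁴ cells/mL for 24 h at 37 °C, 5% CO₂, then exposed to compounds (up to 20 µg/mL) in triplicate for 48 h. MTT 0.5 mg/mL for 4 h, formazan dissolved in DMSO, A540; mean ± SD of triplicates.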

[10] = species: Homo sapiens; test: as §2; assay type: functional, cell-based; summary of the method: as §3

| IC50 [3] | IC50 [7] | SMILES | inhibition at 25 µg/mL [1] | IC50 [2] | inhibition at 25 µg/mL [4] | IC50 [5] | inhibition at 25 µg/mL [6] | inhibition [2] | inhibition [5] | IC50 [8] | IC50 [9] | inhibition [10] |
| --- | --- | --- | --- | --- | --- | --- | --- | --- | --- | --- | --- | --- |
| > 100 µg/mL | – | CC1(C)CC(=O)C(C(=S)SCCO)=C(Nc2ccc(Cl)cc2)C1 | 48.1% | > 20 µg/mL | 43.3% | 21 µg/mL (≈ 56.8 µM) | 0% | – | – | – | – | – |
| > 100 µg/mL | – | CC1(C)CC(=O)C(C(=S)SCc2ccccc2)=C(Nc2ccc(Cl)cc2)C1 | 13.1% | > 20 µg/mL | 10.4% | > 50 µg/mL | -21% | – | – | – | – | – |
| > 100 µg/mL | – | CCCCCCCCCCCSC(=S)C1=C(Nc2ccc(Br)cc2)CC(C)(C)CC1=O | -22.7% | > 20 µg/mL | 32.1% | > 50 µg/mL | -58.7% | – | – | – | – | – |
| > 100 µg/mL | 49.1 µM | CC1(C)CC(=O)C=C(Nc2ccc(Br)cc2)C1 | -26.8% | > 20 µg/mL | 62.7% | > 50 µg/mL | -31.4% | – | – | – | – | – |
| > 100 µg/mL | – | CCCCSC(=S)C1=C(Nc2ccc(Br)cc2)CC(C)(C)CC1=O | – | > 20 µg/mL | 18.9% | > 50 µg/mL | -31.4% | – | – | – | – | – |
| > 100 µg/mL | – | CC1(C)CC(=O)C(C(=S)SCCO)=C(Nc2ccc(Br)cc2)C1 | 5.5% | > 20 µg/mL | 37% | 8.3 µg/mL (≈ 20 µM) | -33.5% | Dose-dependent effect | Dose-dependent effect | – | – | – |
| > 100 µg/mL | – | CC1(C)CC(=O)C(C(=S)SCc2ccccc2)=C(Nc2ccc(Cl)cc2Cl)C1 | -119% | > 20 µg/mL | 39.5% | > 50 µg/mL | -50.3% | – | – | – | – | – |
| > 100 µg/mL | – | CCCCSC(=S)C1=C(Nc2ccc(Cl)cc2Cl)CC(C)(C)CC1=O | -22% | > 20 µg/mL | 35.2% | > 50 µg/mL | -14.7% | – | – | – | – | – |
| > 100 µg/mL | – | CCCCSC(=S)C1=C(Nc2ccc(Cl)cc2)CC(C)(C)CC1=O | -92.9% | > 20 µg/mL | 23.6% | > 50 µg/mL | 10.5% | – | – | – | – | – |
| > 100 µg/mL | – | CC1(C)CC(=O)C=C(Nc2ccc(Cl)cc2Cl)C1 | 38.5% | > 20 µg/mL | 42.1% | 17.6 µg/mL (≈ 61.9 µM) | 6.3% | – | – | – | – | – |
| > 100 µg/mL | 7.7 µM | CC(=O)OC[C@H]1O[C@@H](SC(=S)C2=C(Nc3ccc(Br)cc3)CC(C)(C)CC2=O)[C@H](OC(C)=O)[C@@H](OC(C)=O)[C@@H]1OC(C)=O | 59.2% | 3.4 µg/mL (≈ 4.85 µM) | 68.4% | 8.8 µg/mL (≈ 12.6 µM) | 58.7% | Dose-dependent effect | Dose-dependent effect | > 20 µg/mL | 19.8 µg/mL (≈ 28.3 µM) | – |
| > 100 µg/mL | 16.1 µM | CC(=O)OC[C@H]1O[C@@H](SC(=S)C2=C(Nc3ccc(Cl)cc3Cl)CC(C)(C)CC2=O)[C@H](OC(C)=O)[C@@H](OC(C)=O)[C@@H]1OC(C)=O | – | > 20 µg/mL | 57.2% | 15.8 µg/mL (≈ 22.9 µM) | -48.2% | – | – | – | – | – |
| > 100 µg/mL | 63.8 µM | CC1(C)CC(=O)C=C(Nc2ccc(Cl)cc2)C1 | 17.2% | > 20 µg/mL | 62.4% | 15 µg/mL (≈ 60.1 µM) | -4.3% | – | – | – | – | – |
| > 100 µg/mL | – | CCCCCCCCCCCSC(=S)C1=C(Nc2ccc(Cl)cc2)CC(C)(C)CC1=O | -15.8% | > 20 µg/mL | 16.5% | > 50 µg/mL | -56.6% | – | – | – | – | – |
| 5.94 µg/mL | – | CC(=O)OC[C@H]1O[C@@H](SC(=S)C2=C(Nc3ccc(Cl)cc3Cl)CC(C)(C)CC2=O)[C@H](OC(C)=O)[C@@H](OC(C)=O)[C@H]1OC(C)=O | 86% | 2.1 µg/mL (≈ 3.04 µM) | 66.8% | 3.9 µg/mL (≈ 5.65 µM) | 83.8% | – | – | > 20 µg/mL | > 20 µg/mL | – |
| 90 µg/mL | 44.3 µM | CC(=O)OC[C@H]1O[C@@H](SC(=S)C2=C(Nc3ccc(Cl)cc3)CC(C)(C)CC2=O)[C@H](OC(C)=O)[C@@H](OC(C)=O)[C@@H]1OC(C)=O | 46.8% | 3.5 µg/mL (≈ 5.33 µM) | 77.3% | 9.9 µg/mL (≈ 15.1 µM) | 83.8% | Dose-dependent effect | Dose-dependent effect | > 20 µg/mL | > 20 µg/mL | – |
| > 100 µg/mL | – | CCCCCCCCCCCSC(=S)C1=C(Nc2ccc(Cl)cc2Cl)CC(C)(C)CC1=O | 30.3% | > 20 µg/mL | 39.7% | > 50 µg/mL | 29.3% | – | – | – | – | – |
| – | 36.4 µM | CC(C)=NNC1=C2C(=S)NN=C2CC(C)(C)C1 | – | 14.7 µg/mL (≈ 58.7 µM) | – | 13.2 µg/mL (≈ 52.7 µM) | – | Dose-dependent effect | Dose-dependent effect | – | – | Dose-dependent effect |
| > 100 µg/mL | – | CC1(C)CC(=O)C(C(=S)SCc2ccccc2)=C(Nc2ccc(Br)cc2)C1 | -158% | > 20 µg/mL | 38.5% | > 50 µg/mL | -50.3% | – | – | – | – | – |
| > 100 µg/mL | – | CC1(C)CC(=O)C(C(=S)SCCO)=C(Nc2ccc(Cl)cc2Cl)C1 | 16.5% | > 20 µg/mL | 44.8% | > 50 µg/mL | -50.3% | – | – | – | – | – |
